# Measurements as given in ChEMBL document CHEMBL4368878 (Medchemcomm, 2018).
# Activity calls are given as the source filed them. The calls are words filed in the database; no cut-off is given here.
# Organism: Homo sapiens
# Assay: Selectivity index, ratio of Ki for displacement of [3H]CP55940 from recombinant human CB1 receptor expressed in HEK293 cell membranes to Ki for displacement of [3H]CP55940 from recombinant human CB2 receptor expressed in HEK293 cell membranes
# Conditions: not given
# Outline: (§1)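 Membranes from HEK-293 cells stably expressing human recombinant CB1 (Bmax 2.5 pmol/mg protein) or CB2 (Bmax 4.7 pmol/mg protein). [3H]-CP-55,940 was used at 0.14 nM for CB1 (Kd 0.18 nM) and 0.084 nM for CB2 (Kd 0.31 nM), with increasing test concentrations, 90 min at 30 °C. Non-specific binding was set with 10 μM WIN 55212-2. Ki came from IC50 via Cheng–Prusoff; n ≥ 3, mean ± SEM. SI = CB1 Ki / CB2 Ki.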
row,Compound,Ratio Ki
1,COCCn1c(Cc2ccc(Cl)c(Cl)c2)nc2cc(C(F)(F)F)ccc21,> 1
2,CCCCn1c(Cc2ccc(Cl)c(Cl)c2)nc2cc(C(F)(F)F)ccc21,27

# Target: T1, Cannabinoid receptor 2 (Homo sapiens, UniProt P34972)
# T1 sequence (P34972 whole entry): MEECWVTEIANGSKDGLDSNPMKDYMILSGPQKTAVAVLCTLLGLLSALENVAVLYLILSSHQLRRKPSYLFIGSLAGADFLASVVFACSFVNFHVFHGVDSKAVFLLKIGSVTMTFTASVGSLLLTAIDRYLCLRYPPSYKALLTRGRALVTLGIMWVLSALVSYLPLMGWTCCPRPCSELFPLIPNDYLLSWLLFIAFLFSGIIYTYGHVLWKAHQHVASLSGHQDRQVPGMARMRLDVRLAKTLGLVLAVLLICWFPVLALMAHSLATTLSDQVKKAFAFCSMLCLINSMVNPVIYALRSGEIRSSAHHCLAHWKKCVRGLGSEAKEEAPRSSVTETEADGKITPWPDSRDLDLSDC
# Assay: Antagonist/inverse agonist activity at recombinant human CB2 receptor expressed in HEK293 cell membranes assessed as increase in NKH-477-induced cAMP accumulation preincubated followed by CB2 agonist JWH-133 addition and measured after 30 mins by luminescence assay
# Format: functional, cell-based
# Conditions: not given
row,Compound,Activity
1,CCCCn1c(Cc2ccc(Cl)c(Cl)c2)nc2cc(C(F)(F)F)ccc21,Active

# Target: T1, Cannabinoid receptor 2
# Assay: Displacement of [3H]CP55940 from recombinant human CB2 receptor expressed in HEK293 cell membranes at 10 uM measured after 90 mins relative to control
# Conditions: not given
row,Compound,inhibition [%]
1,COc1ccc(Cc2nc3cc(C(F)(F)F)ccc3n2C[C@@H]2CCCN3CCCC[C@H]23)cc1,19.7
2,COCCn1c(Cc2ccc(Cl)c(Cl)c2)nc2cc(C(F)(F)F)ccc21,53.8
3,CCN(CC)CCCn1c(Cc2ccc(OC)cc2)nc2cc(C(F)(F)F)ccc21,16.8
4,CCN(CC)CCn1c(-c2ccc(OC)cc2)nc2cc(C(F)(F)F)ccc21,46.9
5,CCCCn1c(Cc2ccc(Cl)c(Cl)c2)nc2cc(C(F)(F)F)ccc21,94.3
6,COc1ccc(Cc2nc3cc(C(C)=O)ccc3n2C[C@@H]2CCCN3CCCC[C@H]23)cc1,15.6
7,CCN(CC)CCCn1c(Cn2nc3ccccc3n2)nc2cc(C(C)=O)ccc21,17.5
8,Clc1ccc2c(c1)nc(Cn1nc3ccccc3n1)n2CC[C@@H]1CCCN2CCCC[C@H]12,10.1

# Target: Cannabinoid receptor 1 (CB1) (Homo sapiens, UniProt P21554)
# Sequence (P21554 whole entry): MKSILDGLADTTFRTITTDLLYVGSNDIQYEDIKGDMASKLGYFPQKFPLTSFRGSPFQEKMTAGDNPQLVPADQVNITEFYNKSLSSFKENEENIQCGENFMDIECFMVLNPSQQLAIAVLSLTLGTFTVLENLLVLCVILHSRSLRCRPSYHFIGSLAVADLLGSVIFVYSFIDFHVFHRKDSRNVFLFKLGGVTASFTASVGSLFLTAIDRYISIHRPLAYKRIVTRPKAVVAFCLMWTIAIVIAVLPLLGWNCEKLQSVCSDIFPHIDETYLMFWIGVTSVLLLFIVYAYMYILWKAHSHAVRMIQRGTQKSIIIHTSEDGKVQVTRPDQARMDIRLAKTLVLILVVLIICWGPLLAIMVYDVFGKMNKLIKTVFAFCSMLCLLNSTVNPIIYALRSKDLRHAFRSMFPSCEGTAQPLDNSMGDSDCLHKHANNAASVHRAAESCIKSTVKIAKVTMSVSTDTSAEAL
# Assay: Displacement of [3H]CP55940 from recombinant human CB1 receptor expressed in HEK293 cell membranes at 10 uM measured after 90 mins relative to control
# Conditions: probe [3H]CP55940
row,Compound,"inhibition at 1.5 h, 10 µM [%]"
1,COc1ccc(Cc2nc3cc(C(F)(F)F)ccc3n2C[C@@H]2CCCN3CCCC[C@H]23)cc1,5.5
2,COCCn1c(Cc2ccc(Cl)c(Cl)c2)nc2cc(C(F)(F)F)ccc21,41.4
3,CCN(CC)CCCn1c(Cc2ccc(OC)cc2)nc2cc(C(F)(F)F)ccc21,19.2
4,CCN(CC)CCn1c(-c2ccc(OC)cc2)nc2cc(C(F)(F)F)ccc21,1.95
5,CCCCn1c(Cc2ccc(Cl)c(Cl)c2)nc2cc(C(F)(F)F)ccc21,53.9
6,COc1ccc(Cc2nc3cc(C(C)=O)ccc3n2C[C@@H]2CCCN3CCCC[C@H]23)cc1,47.6
7,CCN(CC)CCCn1c(Cn2nc3ccccc3n2)nc2cc(C(C)=O)ccc21,15
8,Clc1ccc2c(c1)nc(Cn1nc3ccccc3n1)n2CC[C@@H]1CCCN2CCCC[C@H]12,17.6

# Target: T1, Cannabinoid receptor 2
# Assay: Displacement of [3H]CP55940 from recombinant human CB2 receptor expressed in HEK293 cell membranes measured after 90 mins
# Conditions: not given
# Outline: as §1
row,Compound,Ki [µM]
1,COc1ccc(Cc2nc3cc(C(F)(F)F)ccc3n2C[C@@H]2CCCN3CCCC[C@H]23)cc1,> 10
2,COCCn1c(Cc2ccc(Cl)c(Cl)c2)nc2cc(C(F)(F)F)ccc21,10
3,CCN(CC)CCCn1c(Cc2ccc(OC)cc2)nc2cc(C(F)(F)F)ccc21,> 10
4,CCN(CC)CCn1c(-c2ccc(OC)cc2)nc2cc(C(F)(F)F)ccc21,> 10
5,CCCCn1c(Cc2ccc(Cl)c(Cl)c2)nc2cc(C(F)(F)F)ccc21,0.37
6,COc1ccc(Cc2nc3cc(C(C)=O)ccc3n2C[C@@H]2CCCN3CCCC[C@H]23)cc1,> 10
7,CCN(CC)CCCn1c(Cn2nc3ccccc3n2)nc2cc(C(C)=O)ccc21,> 10
8,Clc1ccc2c(c1)nc(Cn1nc3ccccc3n1)n2CC[C@@H]1CCCN2CCCC[C@H]12,> 10

# Target: T1, Cannabinoid receptor 2
# Assay: Antagonist/inverse agonist activity at recombinant human CB2 receptor expressed in HEK293 cell membranes assessed as increase in NKH-477-induced cAMP accumulation measured after 30 mins by luminescence assay
# Format: functional, cell-based
# Conditions: not given
row,Compound,Activity
1,CCCCn1c(Cc2ccc(Cl)c(Cl)c2)nc2cc(C(F)(F)F)ccc21,Active

# Target: Cannabinoid receptor 1 (Homo sapiens, UniProt P21554)
# Sequence (P21554 whole entry): as above
# Assay: Displacement of [3H]CP55940 from recombinant human CB1 receptor expressed in HEK293 cell membranes measured after 90 mins
# Conditions: not given
# Outline: as §1
row,Compound,Ki [µM]
1,COc1ccc(Cc2nc3cc(C(F)(F)F)ccc3n2C[C@@H]2CCCN3CCCC[C@H]23)cc1,> 10
2,COCCn1c(Cc2ccc(Cl)c(Cl)c2)nc2cc(C(F)(F)F)ccc21,> 10
3,CCN(CC)CCCn1c(Cc2ccc(OC)cc2)nc2cc(C(F)(F)F)ccc21,> 10
4,CCN(CC)CCn1c(-c2ccc(OC)cc2)nc2cc(C(F)(F)F)ccc21,> 10
5,CCCCn1c(Cc2ccc(Cl)c(Cl)c2)nc2cc(C(F)(F)F)ccc21,10
6,COc1ccc(Cc2nc3cc(C(C)=O)ccc3n2C[C@@H]2CCCN3CCCC[C@H]23)cc1,> 10
7,CCN(CC)CCCn1c(Cn2nc3ccccc3n2)nc2cc(C(C)=O)ccc21,> 10
8,Clc1ccc2c(c1)nc(Cn1nc3ccccc3n1)n2CC[C@@H]1CCCN2CCCC[C@H]12,> 10
